According to ChEMBL document CHEMBL1148788 (J Med Chem, 2007):
Several values for one entry are separate records, joined by “and”; a condition that tells them apart may be missing. Identical values can stand only once. Activity calls are given as the source filed them. The calls are words filed in the database; no cut-off is given here.

What was measured:
[1] = Displacement of [3H]methyllycaconitine from chimeric alpha-7nAChR K145R mutant /5HT3A receptor in tsA201 cells; type: cell-based, Homo sapiens
How it was run: (§1)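 tsA-201 cells transiently transfected with 4 µg WT or mutant α7/5-HT3A chimera and assayed 2 days later. Membranes washed twice at 50000g in 50 mM Tris-HCl pH 7.2. Incubated with 0.5 nM [3H]MLA and compound for 2.5 h at room temperature with shaking; nonspecific binding with 5 mM (S)-nicotine. PEI-soaked GF/C filtration, scintillation counting. Ki derived; duplicate, 3–7 experiments.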

[2] = Displacement of [3H]methyllycaconitine from chimeric alpha-7nAChR N107A mutant/5HT3A receptor in tsA201 cells; type: cell-based, Homo sapiens; how it was run: as §1
[3] = Displacement of [3H]methyllycaconitine from chimeric alpha-7nAChR W55A mutant /5HT3A receptor in tsA201 cells; type: cell-based, Homo sapiens; how it was run: as §1
[4] = Displacement of [3H]methyllycaconitine from chimeric alpha7nAChR K145A mutant/5HT3A receptor in tsA201 cells; type: cell-based, Homo sapiens; how it was run: as §1
[5] = molecular target: T1, Neuronal acetylcholine receptor subunit alpha-7 (Homo sapiens, UniProt P36544)
Target sequence in this assay (P36544 whole entry): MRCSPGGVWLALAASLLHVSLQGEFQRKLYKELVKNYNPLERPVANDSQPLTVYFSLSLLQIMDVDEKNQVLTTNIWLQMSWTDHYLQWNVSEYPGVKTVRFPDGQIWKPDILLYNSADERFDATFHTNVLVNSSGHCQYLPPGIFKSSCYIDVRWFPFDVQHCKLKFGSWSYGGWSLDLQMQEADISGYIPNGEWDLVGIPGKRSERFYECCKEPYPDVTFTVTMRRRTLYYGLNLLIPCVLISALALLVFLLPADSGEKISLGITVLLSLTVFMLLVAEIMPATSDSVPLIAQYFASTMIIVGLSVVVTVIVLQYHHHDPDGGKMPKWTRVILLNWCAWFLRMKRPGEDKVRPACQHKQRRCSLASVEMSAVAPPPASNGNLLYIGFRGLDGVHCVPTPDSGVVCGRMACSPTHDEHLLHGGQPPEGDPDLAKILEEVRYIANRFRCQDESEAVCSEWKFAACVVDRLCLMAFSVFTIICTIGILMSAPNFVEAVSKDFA

[6] = Displacement of [3H]methyllycaconitine from chimeric alpha-7nAChR Y195F mutant/5HT3A receptor in tsA201 cells; type: cell-based, Homo sapiens; how it was run: as §1
[7] = Displacement of [3H]methyllycaconitine from chimeric alpha-7nAChR S148A mutant /5HT3A receptor in tsA201 cells; type: cell-based, Homo sapiens; how it was run: as §1
[8] = Antagonist activity at human alpha-7 nAChR Y195A mutant coexpressed with human Ric3 in tsA201 cells by FMP assay; type: functional, cell-based
tsA201 [9] = assay: Displacement of [3H]methyllycaconitine from chimeric alpha-7nAChR W55A/Y195A mutant /5HT3A receptor in tsA201 cells; type: cell-based; conditions: Homo sapiens; how it was run: as §1
[10] = Antagonist activity at human alpha-7 nAChR Y188A mutant coexpressed with human Ric3 in tsA201 cells by FMP assay; type: functional, cell-based
tsA201 [11] = assay: Displacement of [3H]methyllycaconitine from chimeric alpha-7nAChR W149A mutant/5HT3A receptor in tsA201 cells; type: cell-based; conditions: Homo sapiens; how it was run: as §1
[12] = Displacement of [3H]methyllycaconitine from chimeric alpha-7nAChR Y168A mutant/5HT3A receptor in tsA201 cells; type: cell-based, Homo sapiens; how it was run: as §1
[13] = Antagonist activity at human alpha7 nAChR W149Y mutant co-expressed with human Ric3 in tsA201 cells by FMP assay; type: functional, cell-based
[14] = Displacement of [3H]methyllycaconitine from chimeric alpha7nAChR W55Y mutant/5HT3A receptor in tsA201 cells; type: cell-based, Homo sapiens; how it was run: as §1
[15] = Displacement of [3H]methyllycaconitine from chimeric alpha7nAChR Y195A mutant/5HT3A receptor in tsA201 cells; type: cell-based, Homo sapiens; how it was run: as §1
[16] = molecular target: T1, Neuronal acetylcholine receptor subunit alpha-7; assay: Displacement of [3H]methyllycaconitine from alpha7 nAChR in tsA201 cells co-expressed with Ric3; type: cell-based
Target sequence in this assay (P36544 whole entry): as above

[17] = Displacement of [3H]methyllycaconitine from chimeric alpha-7nAChR S150A mutant/5HT3A receptor in tsA201 cells; type: cell-based, Homo sapiens; how it was run: as §1
tsA201 [18] = assay: Displacement of [3H]methyllycaconitine from chimeric alpha-7nAChR W149Y mutant/5HT3A receptor W149Y mutant in tsA201 cells; type: cell-based; conditions: Homo sapiens; how it was run: as §1
[19] = Antagonist activity at human alpha7nAChR Y93A mutant co-expressed with human Ric3 in tsA201 cells by FMP assay; type: functional, cell-based
tsA201 [20] = assay: Displacement of [3H]methyllycaconitine from chimeric alpha-7nAChR Y188A mutant/5-HT3A receptor in tsA201 cells; type: cell-based; conditions: Homo sapiens; how it was run: as §1
[21] = molecular target: T1, Neuronal acetylcholine receptor subunit alpha-7; assay: Displacement of [3H]methyllycaconitine from human alpha-7 in tsA201 cells coexpressed with 5HT3A receptor; type: cell-based
Target sequence in this assay (P36544 whole entry): as above

tsA201 [22] = assay: Displacement of [3H]methyllycaconitine from chimeric alpha-7nAChR Y93A mutant/5HT3A receptor in tsA201 cells; type: cell-based; conditions: Homo sapiens; how it was run: as §1
[23] = Displacement of [3H]methyllycaconitine from chimeric alpha-7nAChR D197A mutant/5HT3A receptor in tsA201 cells; type: cell-based, Homo sapiens; how it was run: as §1
[24] = molecular target: T1, Neuronal acetylcholine receptor subunit alpha-7; assay: Displacement of [3H]methyllycaconitine from chimeric alpha7nAChR/5HT3A in tsA201 cells; type: cell-based
Target sequence in this assay (P36544 23-502 limits assumed): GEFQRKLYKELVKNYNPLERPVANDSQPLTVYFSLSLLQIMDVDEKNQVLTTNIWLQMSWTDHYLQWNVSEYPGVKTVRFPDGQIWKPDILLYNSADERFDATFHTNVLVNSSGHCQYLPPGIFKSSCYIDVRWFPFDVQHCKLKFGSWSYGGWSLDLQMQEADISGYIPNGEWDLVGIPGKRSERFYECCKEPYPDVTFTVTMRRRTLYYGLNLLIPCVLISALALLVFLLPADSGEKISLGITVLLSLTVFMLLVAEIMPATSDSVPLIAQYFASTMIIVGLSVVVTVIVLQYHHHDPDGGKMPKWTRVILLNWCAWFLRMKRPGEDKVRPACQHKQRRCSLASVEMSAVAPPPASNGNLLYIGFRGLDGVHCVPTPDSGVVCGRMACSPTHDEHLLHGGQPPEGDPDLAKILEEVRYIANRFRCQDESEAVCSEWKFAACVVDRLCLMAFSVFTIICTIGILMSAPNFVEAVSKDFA

[25] = Displacement of [3H]methyllycaconitine from chimeric alpha7nAChR R79A mutant/5HT3A receptor R79A mutant in tsA201 cells; type: cell-based, Homo sapiens; how it was run: as §1
[26] = molecular target: T1, Neuronal acetylcholine receptor subunit alpha-7; assay: Antagonist activity at human alpha-7 nAChR in tsA201 cells coexpressed with Ric3 by FMP assay; type: functional, cell-based
Target sequence in this assay (P36544 whole entry): as the sequence (P36544 whole entry) above

With `CCN1C[C@]2(COC(=O)c3ccccc3N3C(=O)C[C@H](C)C3=O)CC[C@H](OC)[C@@]34[C@@H]5C[C@H]6[C@H](OC)[C@@H]5[C@](O)(C[C@@H]6OC)[C@](O)([C@@H](OC)[C@H]23)[C@@H]14` [METHYLLYCACONITINE] as the compound, how does the Ki [1] read?
Its Ki is 4.3 nM.

What about the pKi [1] of the same compound?
Its pKi is 8.37.

What about the Ki [2] of the same compound?
The Ki was 3.2 nM.

What about the pKi [2] of the same compound?
Its pKi is 8.42.

And the Ki [3]?
Its Ki is 24 nM.

And the pKi [3]?
The pKi was 7.62.

And the Ki [4]?
Its Ki is 3.9 nM.

And the pKi [4]?
The pKi was 8.41.

What about the IC50 [5] of the same compound?
Its IC50 is 8.3 nM and 8.32 nM.

What about the Ki [6] of the same compound?
Its Ki is 1.7 nM.

What about the pKi [6] of the same compound?
The pKi was 8.78.

And the Ki [7]?
The Ki was 2.5 nM.

And the pKi [7]?
The pKi was 8.6.

And the IC50 ([8]; read-out: IC50)?
The IC50 was 320 nM.

What about the IC50 ([8]; read-out: pIC50 (converted)) of the same compound?
Its IC50 is 324 nM.

And the Activity (tsA201 [9])?
The Activity was “inactive”.

And the IC50 ([10]; read-out: IC50)?
The IC50 was 1800 nM.

What about the IC50 ([10]; read-out: pIC50 (converted)) of the same compound?
Its IC50 is 1820 nM.

What about the Activity (tsA201 [11]) of the same compound?
The Activity was “inactive”.

And the Ki [12]?
The Ki was 1.9 nM.

What about the pKi [12] of the same compound?
The pKi was 8.71.

And the IC50 ([13]; read-out: IC50)?
The IC50 was 89 nM.

And the IC50 ([13]; read-out: pIC50 (converted))?
Its IC50 is 10000 nM.

And the Ki [14]?
The Ki was 4.5 nM.

What about the pKi [14] of the same compound?
Its pKi is 8.35.

And the Ki [15]?
The Ki was 13 nM.

And the pKi [15]?
Its pKi is 7.89.

What about the Ki ([16]; read-out: Ki) of the same compound?
The Ki was 6.1 nM.

What about the Ki ([16]; read-out: pKi (converted)) of the same compound?
Its Ki is 6.31 nM.

And the Ki [17]?
The Ki was 3.5 nM.

What about the pKi [17] of the same compound?
Its pKi is 8.45.

What about the Activity (tsA201 [18]) of the same compound?
The Activity was “inactive”.

And the IC50 ([19]; read-out: IC50)?
Its IC50 is 10000 nM.

And the IC50 ([19]; read-out: pIC50 (converted))?
The IC50 was 31600 nM.

What about the Activity (tsA201 [20]) of the same compound?
The Activity was “inactive”.

What about the Ki ([21]; read-out: Ki) of the same compound?
Its Ki is 1.1 nM.

And the Ki ([21]; read-out: pKi (converted))?
The Ki was 1 nM.

What about the Activity (tsA201 [22]) of the same compound?
The Activity was “inactive”.

What about the Ki [23] of the same compound?
The Ki was 5.5 nM.

What about the pKi [23] of the same compound?
Its pKi is 8.26.

What about the Ki [24] of the same compound?
The Ki was 1.6 nM.

And the pKi [24]?
The pKi was 8.79.

What about the Ki [25] of the same compound?
The Ki was 3.5 nM.

And the pKi [25]?
The pKi was 8.45.

What about the IC50 ([26]; read-out: IC50) of the same compound?
Its IC50 is 8.3 nM.

What about the IC50 ([26]; read-out: pIC50 (converted)) of the same compound?
Its IC50 is 8.32 nM.
